Screening results (PubChem BioAssay)
An excerpt weighted towards active compounds, which were near 4.9% of everything screened.
STAT1 blocker: STAT1 signaling inhibition; NIH 3T3 STAT1-luciferase reporter, IFN-gamma, luminescence; hit rate 0.35% among 200,000; inhibition, % at 5.5 µM;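 active means inhibition above a set limit, the mean inhibition across all tested compounds plus 3 SD, cut at about 34% in these data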;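 further: 0% = IFN-gamma with DMSO and 100% = IFN-gamma with 300 µM nifuroxazide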
NF-kB neuron act: NF-kB expression increase, human neuronal cells. NF-kB reporter expression; stronger effect = higher value. hit rate 1.6% among 190,000. AID 1239. fold change at 12.5 µM; in the data active means fold change above about 3.3
STAT1 activator: increases IFN-gamma driven STAT1 reporter signal. NIH 3T3 STAT1-luciferase reporter, luminescence; 100% = IFN-gamma alone, no compound. activation (% of control), % at 5.5 µM. hit rate 2.6% among 200,000. AID 932;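 active means activation above the screen-wide mean activation plus 3 SD, cut at about 130% in these data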;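 further: raw ratio to IFN-gamma control signal so 100% means no change and 0% no light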
STAT3 blocker: inhibitors of IL-6 induced STAT3 signaling | U3A cells, IL-6 STAT3-luciferase reporter, luminescence; host cell line lacks STAT1 | inhibition, % at 5.5 µM | hit rate 0.89% among 190,000;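 active means inhibition above the mean inhibition across all screened compounds plus 3 SD, cut at about 44% in these data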;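 further: 0% = DMSO only wells and 100% = 100 µM nifuroxazide control wells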
STAT3 activator: STAT3 signaling activation. U3A cells, IL-6 STAT3-luciferase reporter, luminescence; 100% = signal with IL-6 EC80 alone. activation (% of control), % at 5.6 µM. hit rate 0.91% among 190,000. AID 871;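 active means activation above the screen-wide mean of compound activation plus 3 SD, cut at about 130% in these data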;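 further: 0% = background luminescence of wells with medium and substrate only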
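Material: human STAT1-deficient U3A cells with stable STAT3-luciferase reporter / Probe or stimulus: IL-6 stimulus at 33 ng/mL final / Schedule: 1 h compound pre-exposure, 6 h IL-6 stimulation, 37 °C / Technique: luminescence / Read-out basis: percent of IL-6-only median luminescence / Control set: IL-6-only high control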
APP 5'UTR act: APP 5'UTR luciferase reporter activation | SH-SY5Y APP 5'UTR luciferase reporter, luminescence; zero percent = DMSO vehicle wells | activation, % at 2 µM | hit rate 1% among 190,000;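 active means activation above a set limit, based on mean plus 3 SD of controls, cut at about 140% in these data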
* hit, by the source's call.

For COc1ccc(C(=O)Oc2cc(/C=N/NC(N)=S)ccc2OC)cc1 the results were STAT1 blocker -4, NF-kB neuron act 1.2, STAT1 activator 104, STAT3 blocker 10, STAT3 activator 96 and APP 5'UTR act -16.
For Nc1ccc(-c2nc3ccc(N)cc3[nH]2)cc1 the results were STAT1 blocker -32, STAT1 activator 127, STAT3 blocker -11, STAT3 activator 114 and APP 5'UTR act 16.
For O=C(CSc1nc2ccccc2o1)Nc1nc2ccccc2s1 the results were STAT1 blocker -8, NF-kB neuron act 1.1, STAT1 activator 108, STAT3 blocker -31, STAT3 activator 131 and APP 5'UTR act 20.
O=C(NC1CCCCC1)C(c1ccc2ncccc2c1)N(Cc1ccccc1)C(=O)c1cccs1 (configuration not stated) was read as STAT1 blocker 36*, NF-kB neuron act 0.76, STAT1 activator 83, STAT3 blocker -4, STAT3 activator 113 and APP 5'UTR act -7.
`O=S(=O)(Cc1ccc(Cl)cc1)c1ncc(CO)n1Cc1ccccc1` gave STAT1 blocker -4, NF-kB neuron act 0.96, STAT1 activator 100, STAT3 blocker 4, STAT3 activator 100 and APP 5'UTR act 2.
`CC(C)N1CCc2c(sc(NC(=S)NC(=O)c3ccccc3)c2C#N)C1` gave STAT1 blocker -38, NF-kB neuron act 0.45, STAT1 activator 134*, STAT3 blocker -9, STAT3 activator 110 and APP 5'UTR act 30.
Screening Cc1nc(N=C(N)N)nc2ccccc12 returned STAT1 blocker -3, NF-kB neuron act 1.1, STAT1 activator 103, STAT3 blocker -18, STAT3 activator 116 and APP 5'UTR act 23.
Screening O=C(Nc1ccc2nc3n(c(=O)c2c1)CCCCC3)c1ccccn1 returned STAT1 blocker -47, NF-kB neuron act 3, STAT1 activator 145*, STAT3 blocker -6, STAT3 activator 105 and APP 5'UTR act 134.
For Cc1cccnc1NC(=S)NCCc1ccccc1 the results were STAT1 blocker -35, NF-kB neuron act 2.1, STAT1 activator 130*, STAT3 blocker 16, STAT3 activator 92 and APP 5'UTR act 62.
For Cc1noc(C)c1C(=O)N1CCN(c2cccc(Cl)c2)CC1 the results were STAT1 blocker -7, NF-kB neuron act 0.93, STAT1 activator 106, STAT3 blocker 3, STAT3 activator 104 and APP 5'UTR act -7.
Screening CC(C)=CC(=O)OCC(=O)Nc1ccc(SC(F)F)cc1 returned STAT1 blocker -4, NF-kB neuron act 1.1, STAT1 activator 103, STAT3 blocker 1, STAT3 activator 100 and APP 5'UTR act -8.
For O=C(Cn1ncc(N2CCOCC2)c(Br)c1=O)c1ccc(Cl)cc1 the results were STAT1 blocker -17, NF-kB neuron act 0.93, STAT1 activator 114, STAT3 blocker 9, STAT3 activator 94 and APP 5'UTR act 26.
For Cc1ccc(C2(c3noc(CN4CCC(c5ccncc5)CC4)n3)CCCC2)cc1 the results were STAT1 blocker 24, NF-kB neuron act 0.78, STAT1 activator 77, STAT3 blocker 14, STAT3 activator 92 and APP 5'UTR act -5.
`Cc1ccccc1OCc1nnc2c3cnn(C)c3ncn12` gave STAT1 blocker -43, NF-kB neuron act 2, STAT1 activator 139*, STAT3 blocker 7, STAT3 activator 99 and APP 5'UTR act 12.
Screening O=C(NNc1nc2cc3c(cc2s1)OCCO3)c1ccccc1 returned STAT1 blocker -34, NF-kB neuron act 1.9, STAT1 activator 132*, STAT3 blocker 5, STAT3 activator 104 and APP 5'UTR act 38.
Screening Clc1ccc(-c2cnc3ccccc3n2)cc1 returned STAT1 blocker -12, NF-kB neuron act 3.3*, STAT1 activator 113, STAT3 blocker -16, STAT3 activator 111 and APP 5'UTR act 135*.
C=CCN=c1scc(-c2ccccc2)n1/N=C/c1ccccn1 was read as STAT1 blocker -126, NF-kB neuron act 7.5*, STAT1 activator 215*, STAT3 blocker 25, STAT3 activator 78 and APP 5'UTR act 99.
CCOc1ccc(S(=O)(=O)N2CCN(c3ccccc3F)CC2)c2cccnc12 was read as STAT1 blocker 12, NF-kB neuron act 0.85, STAT1 activator 89, STAT3 blocker 5, STAT3 activator 98 and APP 5'UTR act -2.
Screening O=C(Nc1nccs1)c1cncc(Br)c1 returned STAT1 blocker -48, NF-kB neuron act 0.94, STAT1 activator 143*, STAT3 blocker -12, STAT3 activator 118 and APP 5'UTR act 43.
`Cc1cccc(OCC(=O)Nc2ccc3c(c2)OCO3)c1C` gave STAT1 blocker 0, NF-kB neuron act 1.2, STAT1 activator 100, STAT3 blocker 13, STAT3 activator 92 and APP 5'UTR act 26.
Screening COC(=O)c1cccc(NC(=S)NC(C)C)c1 returned STAT1 blocker 13, NF-kB neuron act 1.1, STAT1 activator 86, STAT3 blocker 7, STAT3 activator 98 and APP 5'UTR act -4.
`Cc1cc(N=Cc2c(O)ccc3ccccc23)no1` gave STAT1 blocker 10, NF-kB neuron act 0.98, STAT1 activator 91, STAT3 blocker -34, STAT3 activator 135* and APP 5'UTR act -9.
For CC1(C)CC(=O)C/C(=N/Nc2nc3ccccc3s2)C1 the results were STAT1 blocker -3, NF-kB neuron act 0.61, STAT1 activator 103, STAT3 blocker -13, STAT3 activator 115 and APP 5'UTR act 57.
Screening Cn1c(SCC(=O)Nc2ccc3nc(SCC(=O)N4CCCC4)sc3c2)nnc1-c1ccc(N)cc1 returned STAT1 blocker 2, NF-kB neuron act 0.74, STAT1 activator 98, STAT3 blocker -8, STAT3 activator 105 and APP 5'UTR act 4.
CC(=NCc1ccco1)c1c(C)[nH]n(-c2nc3ccccc3s2)c1=O was read as STAT1 blocker -43, NF-kB neuron act 1.5, STAT1 activator 128, STAT3 blocker 11, STAT3 activator 92 and APP 5'UTR act 153*.
Screening Cc1cc(C(=O)N/N=C/c2cccc([N+](=O)[O-])c2)c(C)n1-c1ccccc1 returned STAT1 blocker -35, NF-kB neuron act 1.2, STAT1 activator 132*, STAT3 blocker -5, STAT3 activator 104 and APP 5'UTR act 36.
`CCN(CC)CCn1c(NCc2cc(OC)ccc2OC)nc2ccccc21` gave STAT1 blocker 0, NF-kB neuron act 0.77, STAT1 activator 97, STAT3 blocker 1, STAT3 activator 102 and APP 5'UTR act 1.
Screening Nc1ccccc1Nc1cccc(C(F)(F)F)c1 returned STAT1 blocker -31, NF-kB neuron act 0.76, STAT1 activator 129*, STAT3 blocker 10, STAT3 activator 92 and APP 5'UTR act -7.
`COC(=O)CNC(=O)c1cccc(-c2ccc(OC)cc2)c1` gave STAT1 blocker 2, NF-kB neuron act 1.3, STAT1 activator 97, STAT3 blocker 3, STAT3 activator 102 and APP 5'UTR act 31.
